# Source: the RNAGym collection of RNA variant scans (doi:10.1126/science.aae0568)
# Variants at the floor of the assay were thinned out.
# B1: tRNA (parent)
# chain: GUUCCGUUGGCGUAAUGGUAACGCGUCUCCCUCCUAAGGAGAAGACUGCGGGUUCGAGUCCCGUACGGAACG
# Variants of: B1
# Assay: yeast fitness relative to wild type (ratio to wild type); higher = fitter; tRNA-Arg(CCU), competitive growth, 37 C, YPD
# Outline: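 For this measurement, the tRNA-Arg(CCU) gene was varied by chemical synthesis at a 3% per-site mutation rate across 69 sites, and each variant was placed at the native genomic locus in Saccharomyces cerevisiae. The pooled strains went through a 24-hour competition in YPD at 37°C in six parallel replicates, with amplicons from start and end populations read by 100-nucleotide paired-end sequencing. Darwinian fitness relative to wild type followed from the change in each genotype's frequency. Genotypes needed ≥ 100 starting reads, and estimates < 0.5 were set to 0.5.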
row,Variant,yeast fitness
1,GUUCCGUUGGCGUAAUGGUAACGCGUCUCCCUCCUAAGGCGAAGACUACGGGUUCGAGUCCCGUACGGAACG,1.02
2,GUUCUGUUGGCGUAAUGGUCACGUGUCUCCCUCGUAAGGAGAAGACUGCGGGUUCGAGUCCCGUACGGAACG,≤ 0.5
3,GUUCCAUUGGCGUAAAGGUAACGCGUCUCCCUCCUAAGGAGAAGACUGCGGGUUCGAGUCCCGUACGGAACG,0.769
4,GUUCCGUUGGCGUAAUGGUAACGCGUCUCCAUCCUAAGGAGAAGACUGCGGGUUCGAGUCCCGUACAGAACG,0.754
5,GUUCCGUUGGCGUAAUGGUAAACCGUCUCCCUCUUGAGGUGAAGACUGCGGGUUCGAGUCCCAUACGGAACG,≤ 0.5
6,GUUCCGUUGGCGUAAUGGUAACGCGCCUCCCUCCUAAGGAGAAGACUGCGGGUUCGAGUCCCGUGCGGAACG,0.932
7,GUUCCGUUGGCGUAUUGGUAACGCGUCUCCCUCCUAGGGAGAAGACUGCGGGUUCGAGUCCCGUCCGGAACG,≤ 0.5
8,GUUCCGUUGGCGUAAUGGUAUCGUGUAUCCCUCCUACGGUGAAGACUGCGGGUUCGAGUCCCGUACGGAACG,≤ 0.5
9,GUUCCGGUGGCGUAAUGGUAACGCGUCUCCCUCCUAAGCAGAAGACUGCGGGUUCGAGUCCCGUACGGAACG,0.632
10,GUUCCGUUGGCGUAAUGGUCACACGUCUCCCUCCUAAGGAGAAGACUGCGGGUUCGAGUCCCGUACGGAACG,0.788
11,GUUGCGUUGGCGUAAUGGUAACGCGUCUCCCUCCUUAGGAGAAGACUGCGGGUUCGAGUGCCGUACGGAACG,0.655
12,GUUCUGCUGGCGUAAUGGUAACGCGUCUCCCUCCUAAGGAGAAGACUGCGGCUUCGUGUCCUGUAGGGAACG,≤ 0.5
13,GUUCCGUUGGCGUAAUGGUAACGCGUCUCCCUCCUAAGGAGAAAAGUGCCGGAUCGAGUCCCGUACGGAACG,≤ 0.5
14,GUUCCGUCAGCGUAAUCGUAACGCGUCUCCCUCCUAAGGAGAAGACUGCGGGUUCCAGUCCCGUACGGAACG,0.532
15,GUUCCGUUGGCGAAAUGGUAACGCGUCUCCCUCCUAAGGAGAAGACUGCGGGUCCGAGUCCUGUACGGAACG,0.679
16,GUUCCGUUGGCGUAAUGGUAACGCGUCUCCCUCCUAAGAUGAAGACUGCGGGUUCGAGUCCCGUACGGAACG,1.19
17,GUUCCGUUGGCGUAAUGGUAACGCGUCUCCCUCCUAAGGAGAAAACUGCGGGUUCGAGUGCCGCACGGAACG,≤ 0.5
18,GUUCCGUUGGCGUAAUCGUAACGCGUCUCCCUCCUAAGGAGAAGGCUGCGGGUUCGAGUCCCGUACGGAACG,0.546
19,GUUCCGUUGGCGGAAUGGUAACGCGUCUCCUUCCAAAGGAGAAGACUGCGGGUUCGCGUCCCGUACGGAACG,0.61

row,Variant,yeast fitness
1,GUUCCGUUGGCGUAAUGCUAAUGCGUCUCCCUCCUAAGGAGAAGACUGCGGGUUCGAGUCCCGUACGGAACG,0.558
2,GUUCCGUUGGCGUAAUGGUAACGCGUCUCCCACCUAAGGAGAAGACUGCGGGUUCGAGGCCCGUACGGAACG,0.831
3,GUUCCGUUGGCGUAAUGGUAACGCGCCUCCCUCCUAAGCAGAAGACUGCGGGUUAGAGUGCCGUACGGAACG,≤ 0.5
4,GUUCCGUUGGCGUCAUGGUAACGCGUCUCCCUCCUAAGGAGAAGACUGGGGGUUCGAGUCCCGUACGGAACG,0.542
5,GUUCCGUUGGCGUAAUGAUAACGCGUCUCCCCCCUAAGGAGAAGACUGCGGGUUCGAGUCCCGUGCGGAACG,0.535
6,GCUCCGUUGGCGUAAUGGUAACGCGUCUCCCUCCUAAGGAGCAGACUGCGGGUACGAGUCCCGUACCGUACG,≤ 0.5
7,GUUCCGUUGGCGUAAUGGUAACGCGUCUCCCUCCUAAGGAGAAGACUGCGGGUUCGGGUCCCGUAGGGAACG,0.783
8,GUUCCGUUGGCGUAAUGGCAACGCCUCUCCCUCCUAGGGAGAAGACUGCGGGUUCGAGUCCCGUACGGAACG,0.6
9,GUUCCGUUGGGGUAAUGGUAACGCGUCUCCCUCAUUAGGAGAAGACUACGGCUUCGAGUACUGUACGGAACG,≤ 0.5
10,GUUCUGUAGGCGUAAUGGUAACGCGUCUCCCUCCUAAGGAGAAGAAUGCGGGUUCGAGUCCCGUACGGAACG,≤ 0.5
11,GUUCCGUUGGCGUAAUGGUAGCGUGUCUCCCUUCUAAGGAGAAGACUGCGGGUUCGAGUCCCGUACGGAACG,≤ 0.5
12,GCUCCGUUCGCGUAAUGGUAACGCGUCUCCCUCCUAAGGAGAAGACUGCGGGUUCGAGUCCCGUACGGAACG,0.722
13,GUUCCGUUGGCGUAAUGGUAACGCGUCUGUCUCCUAAGGAGAAGAUUACGGGUUCGAGUCCCGUACGGAACG,≤ 0.5
14,GUUCCGUUGGUGUAAUGGUAACGGGUCUCCCUCCUAAGGAGAAGACUGCGGGUUCGAGUCCCGUACGGAUCG,0.557
15,GUUCCGUUGGCGUAGUGGUAACGCGUCUCCCUCCUAGGGAGAAGACUGCGGGUUCGAGUCCCGUACGGACCG,0.664
16,GUUCCGUUGGCGUAAUGGUAACAAGUCUCCAUCCUGAGGAGAAGACUGCGGGUUCGAGUCCCGUACGGAACG,≤ 0.5
17,GUUCCGAUGGCGUAAUGGUAUCGCGUCUCCCUCCUAACGAGAAGGCUGCGGGUUCGAGACCCGUACGGAACG,≤ 0.5
18,GUUCGGUUGGCGUAAUGGUAACGCGUCUCCCUCAUAUGGAGAAAACUGCGAGUUAGAGUCCCGUACGGAACG,0.654
19,GUUCCGUUGGCGUAAUCGUAACCCGUCUCCCUCCUAAGGAGAUGACUGAGGGUUCGAGUCCCGUACGGAACG,0.613
